Experimental data reported in publication PMC2921005 (Leukemia, 2010).

Experiment: Phase I dose escalation trial: toxicities, DLT and MTD
Assay type: in vivo, human
Conditions: for Any toxicity, Grade 3: n = number of events
In short: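 Oral twice-daily tablets of test compound were given for 14 or 21 days of each 28-day cycle. Dose levels were 400 mg ×14 d, 400 mg ×21 d, 600 mg ×14 d and 600 mg ×21 d. Every patient was assessed for DLT, with no intrapatient escalation and up to 6 cycles.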

For `CNC(=O)c1cc(Oc2ccc(NC(=O)Nc3ccc(Cl)c(C(F)(F)F)c3)cc2)ccn1` [sorafenib], the “Alkaline phosphatase, Grade 3” value (400 mg bid × 14d (cycles=6)) was 0 (0) n (%), the “Any toxicity, Grade 4” value (400 mg bid × 14d (cycles=6)) was 0 (0) n (%) and the “Bilirubin, Grade 4” value (400 mg bid × 14d (cycles=6)) was 0 (0) n (%). For the same compound, the “Edema (limb), Grade 3” value (400 mg bid × 14d (cycles=6)) was 0 (0) n (%), the “Fatigue, Grade 3” value (400 mg bid × 14d (cycles=6)) was 1 (17) n (%) and the “Febrile neutropenia, Grade 3” value (400 mg bid × 14d (cycles=6)) was 2 (33) n (%). The “Fever (without neutropenia), Grade 3” value (400 mg bid × 14d (cycles=6)) was 0 (0) n (%), the “Hand-foot skin reaction, Grade 3” value (400 mg bid × 14d (cycles=6)) was 0 (0) n (%) and the “Hypokalemia, Grade 3” value (400 mg bid × 14d (cycles=6)) was 1 (17) n (%). For the same compound, the “Hypophosphatemia, Grade 3” value (400 mg bid × 14d (cycles=6)) was 0 (0) n (%), the “Hypophosphatemia, Grade 4” value (400 mg bid × 14d (cycles=6)) was 0 (0) n (%) and the “Muscle weakness, Grade 3” value (400 mg bid × 14d (cycles=6)) was 0 (0) n (%). For the same compound, the “Pain, Abdomen NOS, Grade 3” value (400 mg bid × 14d (cycles=6)) was 0 (0) n (%), the “Pain, Back, Grade 3” value (400 mg bid × 14d (cycles=6)) was 0 (0) n (%) and the “Pain, Joint, Grade 3” value (400 mg bid × 14d (cycles=6)) was 0 (0) n (%). For the same compound, the “Any toxicity, Grade 3” value (400 mg bid × 14d (cycles=6)) was 3 (50) n (%), the “Alkaline phosphatase, Grade 3” value (400 mg bid × 21d (cycles=21)) was 2 (10) n (%) and the “Any toxicity, Grade 4” value (400 mg bid × 21d (cycles=21)) was 3 (14) n (%). The “Bilirubin, Grade 4” value (400 mg bid × 21d (cycles=21)) was 1 (5) n (%), the “Edema (limb), Grade 3” value (400 mg bid × 21d (cycles=21)) was 2 (10) n (%) and the “Fatigue, Grade 3” value (400 mg bid × 21d (cycles=21)) was 4 (19) n (%). For the same compound, the “Febrile neutropenia, Grade 3” value (400 mg bid × 21d (cycles=21)) was 3 (14) n (%), the “Fever (without neutropenia), Grade 3” value (400 mg bid × 21d (cycles=21)) was 1 (5) n (%) and the “Hand-foot skin reaction, Grade 3” value (400 mg bid × 21d (cycles=21)) was 1 (5) n (%). The “Hypokalemia, Grade 3” value (400 mg bid × 21d (cycles=21)) was 2 (10) n (%), the “Hypophosphatemia, Grade 3” value (400 mg bid × 21d (cycles=21)) was 1 (5) n (%) and the “Hypophosphatemia, Grade 4” value (400 mg bid × 21d (cycles=21)) was 1 (5) n (%). The “Muscle weakness, Grade 3” value (400 mg bid × 21d (cycles=21)) was 2 (10) n (%), the “Pain, Abdomen NOS, Grade 3” value (400 mg bid × 21d (cycles=21)) was 1 (5) n (%) and the “Pain, Back, Grade 3” value (400 mg bid × 21d (cycles=21)) was 0 (0) n (%). For the same compound, the “Pain, Joint, Grade 3” value (400 mg bid × 21d (cycles=21)) was 1 (5) n (%), the “Any toxicity, Grade 3” value (400 mg bid × 21d (cycles=21)) was 10 (48) n (%) and the “Dose limiting toxicities, patients” value (600mg BID × 14 days, elevated transaminases (n=1), back pain (1)) was 2/3. The “Alkaline phosphatase, Grade 3” value (600 mg bid × 14d (cycles=4)) was 0 (0) n (%), the “Any toxicity, Grade 4” value (600 mg bid × 14d (cycles=4)) was 1 (25) n (%) and the “Bilirubin, Grade 4” value (600 mg bid × 14d (cycles=4)) was 1 (25) n (%). The “Edema (limb), Grade 3” value (600 mg bid × 14d (cycles=4)) was 0 (0) n (%), the “Fatigue, Grade 3” value (600 mg bid × 14d (cycles=4)) was 0 (0) n (%) and the “Febrile neutropenia, Grade 3” value (600 mg bid × 14d (cycles=4)) was 2 (50) n (%). For the same compound, the “Fever (without neutropenia), Grade 3” value (600 mg bid × 14d (cycles=4)) was 0 (0) n (%), the “Hand-foot skin reaction, Grade 3” value (600 mg bid × 14d (cycles=4)) was 0 (0) n (%) and the “Hypokalemia, Grade 3” value (600 mg bid × 14d (cycles=4)) was 0 (0) n (%). The “Hypophosphatemia, Grade 3” value (600 mg bid × 14d (cycles=4)) was 0 (0) n (%), the “Hypophosphatemia, Grade 4” value (600 mg bid × 14d (cycles=4)) was 0 (0) n (%) and the “Muscle weakness, Grade 3” value (600 mg bid × 14d (cycles=4)) was 0 (0) n (%). The “Pain, Abdomen NOS, Grade 3” value (600 mg bid × 14d (cycles=4)) was 0 (0) n (%), the “Pain, Back, Grade 3” value (600 mg bid × 14d (cycles=4)) was 1 (25) n (%) and the “Pain, Joint, Grade 3” value (600 mg bid × 14d (cycles=4)) was 0 (0) n (%). The “Any toxicity, Grade 3” value (600 mg bid × 14d (cycles=4)) was 4 (100) n (%).
